Rows were chosen to be rich in hits. Some 1.5% of all compounds tested hit in one or more screens of this group.
SENP1 FRET inh – SENP1 (human) catalytic domain inhibition | hit rate 0.21% among 360,000 | recombinant SENP1 catalytic domain, CyPet-SUMO1-YPet FRET cleavage | inhibition, % at 10 µM;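 active means inhibition at least 30% at 10 µM, raw YFP signal under a set limit, fluorescence ratio 0.5 to 1.5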;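 further: 0% = enzyme with DMSO and 100% = no enzyme wells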
Target sequence (Q9P0U3 419-644 limits assumed): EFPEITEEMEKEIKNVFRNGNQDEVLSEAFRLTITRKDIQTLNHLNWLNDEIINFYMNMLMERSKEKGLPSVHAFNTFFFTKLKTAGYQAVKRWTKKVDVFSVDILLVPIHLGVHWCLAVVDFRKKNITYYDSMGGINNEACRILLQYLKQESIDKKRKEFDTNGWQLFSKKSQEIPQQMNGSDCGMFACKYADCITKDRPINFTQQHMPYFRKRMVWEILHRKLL
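Assay system – human recombinant His6-tagged SENP1 catalytic domain enzyme · Input – SENP1 enzyme, 20 pM final · Buffer or medium – Tris pH 8 buffer plus EDTA, NaCl, BME, BSA, NP40, catalase · Schedule – 50 min reaction at room temperature · Technique – FRET read of cyan and yellow fluorescence · Control set – no-enzyme wells low, DMSO-plus-enzyme wells high control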
Platelet DG rel – platelet dense granule release activity | AID 1663 | inhibition, %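 (compounds screened at 7.5 µM in platelet-rich plasma)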 | human platelet-rich plasma, SFLLRN dense granule ATP release, luminescence | hit rate 0.22% among 300,000;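 active means mean replicate score, as percent of positive control, at or above 50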
VLA-4 inh – inhibition in a human VLA-4 binding assay. hit rate 0.2% among 330,000. P13612. inhibition, % (about 7 µM as worked out from the volumes in the protocol). VLA-4 expressing cells, ligand binding flow cytometry; in the data active means inhibition above about 50%
Myeloid diff MLP – myeloid differentiation induction | ER-HoxA9 myeloid progenitors, lysozyme-GFP differentiation, flow cytometry | calls only at 10 µM | hit rate 1% among 360,000;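 active means normalized GFP-positive differentiation at or above the plate's own cutoff, the solvent-only control mean plus 3 SD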;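 further: cells exposed to compound for four days before flow analysis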
Numbers without * were called inactive; i = inactive; . = not tested or not shown; + = active, no number.

SMILES | SENP1 FRET inh | Platelet DG rel | VLA-4 inh | Myeloid diff MLP
O=c1nc(-c2ccccc2)cc(C(F)(F)F)[nH]1 | 3.1 | -5.3 | 2.0 | i
COc1ccc(N2CCN(C(=O)COC(=O)c3oc4ccc(OC)cc4c3C)CC2)cc1 | -3.9 | 16.3 | 2.2 | i
Cc1nc(SCc2c(F)cccc2Cl)c2c(=O)n(C)c(=O)n(C)c2n1 | 2.2 | -1.1 | -11.1 | +
CC1(C)CC(=O)C2=C(C1)N(Cc1ccco1)C(=O)C2(NC(=O)c1ccc(Cl)cc1Cl)C(F)(F)F (stereo not given) | 1.0 | 24.4 | 10.0 | i
O=C(CN(c1cccc([N+](=O)[O-])c1)S(=O)(=O)c1ccccc1)NCc1ccccc1 | -1.9 | 57.4* | 4.3 | i
Cc1ccc(CNC(=O)C2CC=CCC2C(=O)O)cc1 (stereo not given) | -0.1 | 3.0 | 13.1 | i
O=S(=O)(Nc1nc2ccccc2nc1NCc1ccco1)c1cccs1 | -63.0 | -2.8 | -10.2 | +
Cc1ccsc1/C=N/NC(=O)c1nnn(-c2nonc2N)c1CSc1ccccc1 | 0.8 | 6.1 | -2.2 | i
c1ccc(CSc2ccc3nnc(-c4ccccn4)n3n2)cc1 | -1.7 | 2.7 | -13.9 | i
O=C(O)CN1C(=O)/C(=C/C=C/c2ccccc2)SC1=S | 0.7 | 0.2 | 3.5 | i
O=C(/C=C/c1ccc(O)c(O)c1)c1ccccc1O | -15.2 | 70.4* | -1.4 | i
O=C1CC(c2ccco2)Cc2nc(N3CCc4ccccc4C3)ncc21 (stereo not given) | 30.6* | -6.9 | -8.5 | i
C#CCNC(=O)C[C@@H]1C[C@@]2(C(=O)OC)CCCCC=C2N(Cc2ccco2)C1=O | -2.6 | . | . | i
CC1=C(C(=O)N(C)C)CC(CC(=O)NC(c2ccccc2)c2ccccc2)C(=O)N1CCCN1CCCC1=O (stereo not given) | 0.6 | . | . | +
CCCN1C(=O)/C(=C/c2c(NCCCOCC)nc3c(C)cccn3c2=O)SC1=S | 90.8 | . | . | +
CCCCn1nc2cc(C(=O)NCC34CC5CC(CC(C5)C3)C4)ccc2c1OCC | 2.9 | 2.4 | 22.2 | +
Cc1cccc(C(=O)N2CCC(=O)N(C(COCc3cccc(C(F)(F)F)c3)Cc3ccccc3)CC2)c1 (stereo not given) | 2.3 | -2.0 | 20.6 | +
O=C(N/N=C/c1ccc(Cl)c([N+](=O)[O-])c1)c1cc(-c2ccc3c4c(cccc24)CC3)n[nH]1 | 0.2 | 52.2* | 13.9 | i
COc1ccccc1NC(=O)c1ccc(-c2ccc(Br)cc2)o1 | 1.8 | 8.2 | 28.6 | +
Cc1ccccc1CSc1ccc2nnc(-c3ccccn3)n2n1 | 0.0 | 0.5 | -7.5 | +
Cc1oc(-c2ccc(Cl)cc2)nc1CN1CCCC(C(=O)N2CCN(C(=O)c3ccco3)CC2)C1 (stereo not given) | -1.6 | 3.3 | 4.2 | +
Cc1ccc(CC(=O)NNC(=O)c2ccncc2)cc1C | 0.1 | 6.4 | 3.2 | i
O=C(CCc1nc2ccccc2c(=O)[nH]1)N1CCN(c2ccccc2Cl)CC1 | -0.1 | . | -14.4 | i
Cc1ccc(C=Nc2ccccc2C(N)=O)o1 | -1.2 | 7.3 | 9.4 | i
CC1CC(C)CN(S(=O)(=O)c2ccc(C(=O)N3CCCC3)cc2)C1 (stereo not given) | 2.7 | 3.9 | 0.1 | +
SMILES | SENP1 FRET inh | Platelet DG rel | VLA-4 inh | Myeloid diff MLP
N#CC(C(=O)NCc1ccccc1)c1nc2ccccc2nc1N1CCCC1 (stereo not given) | 9.7 | 1.2 | -10.7 | +
CCc1c(C2(O)CCCCC2)[nH]c2ncccc12 | 0.5 | . | 1.3 | i
CCOC(=O)c1c(C)[nH]c(C(=O)COC(=O)/C=C/c2ccc3c(c2)OCO3)c1C | -1.5 | 5.9 | -5.4 | i
COc1cc(/C=N/Nc2nncc3ccccc23)cc(OC)c1OC | 0.2 | 10.7 | -2.9 | +
COC(CNC(=O)c1ccc(CS(=O)(=O)c2ccc(C)cc2)o1)OC | 1.6 | -3.0 | -15.8 | +
Cn1nc(-c2ccc(Cl)cc2)c2cc(C(=O)N3CCN(c4ccccc4)CC3)sc21 | 0.9 | -4.9 | 20.3 | i
CN1CCN(CCCNC(=O)c2ccc(/C=C3/Sc4ccccc4N(Cc4cccc(Cl)c4)C3=O)cc2)CC1 | -53.9 | 9.7 | . | +
O=C(NCc1ccc2c(c1)OCO2)C1CCC(CNS(=O)(=O)c2ccccc2)CC1 (stereo not given) | -0.1 | 61.1* | 3.3 | i
CC(=O)NC(c1cc(Cl)c2ccccc2c1O)C(C)C (stereo not given) | 4.9 | . | 8.4 | +
CCCCc1ccc(NC(=O)c2ccc(NS(C)(=O)=O)cc2)cc1 | 3.0 | -2.0 | 19.8 | +
CCCc1ccc(OCc2ccc(C(=O)O)o2)c(OC)c1 | -3.1 | 11.6 | 3.4 | i
Cc1cc(C)c(C)c(S(=O)(=O)N2CCN(C(=O)c3cc(=O)[nH]c4ccccc34)CC2)c1C | 0.6 | -0.3 | . | +
CCOC(=O)C1CCC(CN(Cc2ccccc2C)S(=O)(=O)c2ccc([N+](=O)[O-])cc2)CC1 (stereo not given) | -0.1 | 4.6 | -0.8 | +
COc1ccccc1/C=C/C(=O)OCc1nc2ccccc2c(=O)[nH]1 | -1.9 | -3.1 | -13.2 | i
COCCNC(=O)/C(C#N)=C/C(C)=C/c1ccccc1 | 1.5 | 7.2 | 10.0 | i
CC(OC(=O)C1CC1)C(=O)Nc1ccc([N+](=O)[O-])cc1Cl (stereo not given) | 0.2 | -1.8 | -17.8 | +
Cc1cc(N=Nc2ccccc2C(=O)O)c(C)c(C)c1O | 33.3* | -2.9 | 1.5 | i
Cc1ccccc1C(=O)N1CCC(C(=O)Nc2ccc(F)cc2)CC1 | 1.4 | 8.3 | -6.9 | i
Cc1ccc(S(=O)(=O)NNC(=O)c2ccc(NC(=O)C3CC3)cc2)cc1 | 1.4 | . | -11.6 | i
CCOc1cc(NS(=O)(=O)c2ccc(OC)cc2)c(OCC)cc1NC(=O)c1ccco1 | -17.4 | -0.4 | 3.5 | +
CN(c1ccccc1)S(=O)(=O)c1cccc(C(=O)Nc2ccc(N3CCOCC3)cc2)c1 | 0.0 | . | . | i
Cc1cc(=O)oc(C)c1C(=O)NCCNC(=O)c1c(C)cc(=O)oc1C | -2.7 | 85.0* | 8.8 | i
Cc1ccc(-c2nc3ncccn3c2Nc2ccc3c(c2)OCCO3)cc1 | 17.7 | 2.3 | 7.6 | i
CN1CCN(CCCNc2c(C=O)c(=O)[nH]c3ccccc23)CC1 | -0.9 | 2.7 | -4.6 | i
COc1ccc2c(Cl)c(C(=O)N/N=C3\CCCC(=O)C3)sc2c1 | -35.3 | 10.4 | -213.0 | +
Cc1ccc(CNC(=O)CN(c2cccc([N+](=O)[O-])c2)S(=O)(=O)c2ccccc2)cc1 | 1.8 | -5.2 | -8.7 | i
O=C(N/C(=C\c1ccc(Br)cc1)C(=O)N1CCCC1)c1ccccc1F | 0.9 | -11.3 | 5.1 | i
CCOC(=O)C1CCCN(S(=O)(=O)c2ccc3c(c2)N(C)C(=O)CC(=O)N3C)C1 (stereo not given) | -0.9 | -0.6 | 11.6 | +
O=C(O)C1CC=CCC1C(=O)NCc1ccc2c(c1)OCO2 (stereo not given) | 1.6 | -0.9 | 4.4 | +

From PubChem BioAssay
